Assay results taken from the RNAGym collection of RNA variant scans (doi:10.1002/anie.201605470).

B1: Osa-1-4 twister ribozyme (parent)
chain: CCGCCUAACACUGCCAAUGCCGGUCCCAAGCCCGGAUAAAAGUGGAGGGGGCGG

Variants of: B1
Test: self-cleavage, relative activity (ratio to wild type); higher = more cleavage; co-transcriptional
Method in brief: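 A DNA template for a 54-nucleotide Oryza sativa twister ribozyme was synthesised with 97 % wild-type base and 1 % of each other base at the 48 positions downstream of the cleavage site. It was transcribed in vitro for 2 h at 37 °C, allowing co-transcriptional self-cleavage, then reverse-transcribed with a template-switching oligonucleotide, PCR-amplified and deep-sequenced. Cleavage status was scored from reads with or without upstream sequence. Relative activity is fraction cleaved normalised to wild type.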

Which self-cleavage does the source give for CCGCCUAACACUGCCAAUGCCGGUCCCAAACCCGGAUAAAAGGGGAGGGGGCGG here?
Its self-cleavage is 0.04.

With CCGCCUAACACUGCCAAUGCCGGUCCCAAACCCGGAUAAAAGCGGAGGGGGCGG as the variant, how does the self-cleavage read?
The self-cleavage was 0.02.

For CCGCCUAACACUGCCAAUGCCGGUCCCAAACCCGGAUAAAAGAGGAGGGGGCGG, which self-cleavage is on record?
The self-cleavage was 0.04.

With CCGCCUAACACUGCCAAUGCCGGUCCCAACCCCGGAGAAAAGUGGAGGGGGCGG as the variant, how does the self-cleavage read?
The self-cleavage was 0.05.

Which self-cleavage does the source give for CCGCCUAACACUGCCAAUGCCGGUCCCAACCCCGGACAAAAGUGGAGGGGGCGG here?
Its self-cleavage is 0.04.

Which self-cleavage does the source give for CCGCCUAACACUGCCAAUGCCGGUCCCAACCCCGGAAAAAAGUGGAGGGGGCGG here?
The self-cleavage was 0.03.

With CCGCCUAACACUGCCAAUGCCGGUCCCAACCCCGGAUAAAAGUGGAUGGGGCGG as the variant, how does the self-cleavage read?
The self-cleavage was 0.03.

For CCGCCUAACACUGCCAAUGCCGGUCCCAACCCCGGAUAAAAGUGGACGGGGCGG, which self-cleavage is on record?
Its self-cleavage is 0.02.

With CCGCCUAACACUGCCAAUGCCGGUCCCAACCCCGGAUAAAAGUGGAAGGGGCGG as the variant, how does the self-cleavage read?
Its self-cleavage is 0.03.

For CCGCCUAACACUGCCAAUGCCGGGCCCAACCCCGGAUAAAAGUGGAGGGGGCGG, which self-cleavage is on record?
The self-cleavage was 0.01.

For CCGCCUAACACUGCCAAUGCCGGACCCAACCCCGGAUAAAAGUGGAGGGGGCGG, which self-cleavage is on record?
Its self-cleavage is 0.03.

With CCGCCUAACACUGCCAAUGCCGGCCCCAACCCCGGAUAAAAGUGGAGGGGGCGG as the variant, how does the self-cleavage read?
Its self-cleavage is 0.04.

For CCGCCUAACACUGCCAAUGCCGGUCCCAAUCCCGGAUAAAAAUGGAGGGGGCGG, which self-cleavage is on record?
Its self-cleavage is 0.04.

With CCGCCUAACACUGCCAAUGCCGGUCCCAAUCCCGGAUAAAACUGGAGGGGGCGG as the variant, how does the self-cleavage read?
Its self-cleavage is 0.03.

With CCGCCUAACACUGCCAAUGCCGGUCCCAAUCCCGGAUAAAAUUGGAGGGGGCGG as the variant, how does the self-cleavage read?
The self-cleavage was 0.02.

Which self-cleavage does the source give for CCGCCUAACACUGCCAAUGCCGGUCCCAACCCCGGAUAAAAGUGGAGGGGGCGU here?
The self-cleavage was 0.05.

For CCGCCUAACACUGCCAAUGCCGGUCCCAACCCCGGAUAAAAGUGGAGGGGGCGC, which self-cleavage is on record?
The self-cleavage was 0.04.

Which self-cleavage does the source give for CCGCCUAACACUGCCAAUGCCGGUCCCAACCCCGGAUAAAAGUGGAGGGGGCGA here?
Its self-cleavage is 0.05.

For CCGCCUAACACUGCCAAUGCCGGUCCCAACCCCGGAUAAAAGGGGAGGGGGCGG, which self-cleavage is on record?
The self-cleavage was 0.05.

For CCGCCUAACACUGCCAAUGCCGGUCCCAACCCCGGAUAAAAGAGGAGGGGGCGG, which self-cleavage is on record?
The self-cleavage was 0.05.

Which self-cleavage does the source give for CCGCCUAACACUGCCAAUGCCGGUCCCAACCCCGGAUAAAAGCGGAGGGGGCGG here?
The self-cleavage was 0.04.

Which self-cleavage does the source give for CCGCCUAACACUGCCAAUGCCGGUCCCAAUCCCUGAUAAAAGUGGAGGGGGCGG here?
The self-cleavage was 0.04.

With CCGCCUAACACUGCCAAUGCCGGUCCCAAUCCCCGAUAAAAGUGGAGGGGGCGG as the variant, how does the self-cleavage read?
Its self-cleavage is 0.05.

For CCGCCUAACACUGCCAAUGCCGGUCCCAAUCCCAGAUAAAAGUGGAGGGGGCGG, which self-cleavage is on record?
Its self-cleavage is 0.04.

For CCGCCUAACACUGCCAAUGCCGGUCCCAACCCCGGAUAAAAGUGGAGUGGGCGG, which self-cleavage is on record?
Its self-cleavage is 0.02.

Which self-cleavage does the source give for CCGCCUAACACUGCCAAUGCCGGUCCCAACCCCGGAUAAAAGUGGAGCGGGCGG here?
The self-cleavage was 0.02.

With CCGCCUAACACUGCCAAUGCCGGUCCCAACCCCGGAUAAAAGUGGAGAGGGCGG as the variant, how does the self-cleavage read?
Its self-cleavage is 0.02.

With CCGCCUAACACGGCCAAUGCCGGUCCCAACCCCGGAUAAAAGUGGAGGGGGCGG as the variant, how does the self-cleavage read?
The self-cleavage was 0.1.

For CCGCCUAACACAGCCAAUGCCGGUCCCAACCCCGGAUAAAAGUGGAGGGGGCGG, which self-cleavage is on record?
The self-cleavage was 0.06.

For CCGCCUAACACCGCCAAUGCCGGUCCCAACCCCGGAUAAAAGUGGAGGGGGCGG, which self-cleavage is on record?
The self-cleavage was 0.03.

With CCGCCUAACACUGCCAAUGCCGGACCCAAACCCGGAUAAAAGUGGAGGGGGCGG as the variant, how does the self-cleavage read?
Its self-cleavage is 0.03.

Which self-cleavage does the source give for CCGCCUAACACUGCCAAUGCCGGGCCCAAACCCGGAUAAAAGUGGAGGGGGCGG here?
The self-cleavage was 0.01.

For CCGCCUAACACUGCCAAUGCCGGCCCCAAACCCGGAUAAAAGUGGAGGGGGCGG, which self-cleavage is on record?
Its self-cleavage is 0.03.

With CCGCCUAACACUGCCAAUGCCGGUCCCAACCCCGGAUAAAAGUGGAGGGGGCGG as the variant, how does the self-cleavage read?
Its self-cleavage is 0.04.

For CCGCCUAACACUGCCAAUGCCGGUCCCAAUCCCGGAUAAAAGUGGAGGGGGCGG, which self-cleavage is on record?
Its self-cleavage is 0.04.

With CCGCCUAACACUGCCAAUGCCGGUCCCAACCCCGGAUAAAAGUGGAGGGUGCGG as the variant, how does the self-cleavage read?
Its self-cleavage is 0.05.

With CCGCCUAACACUGCCAAUGCCGGUCCCAACCCCGGAUAAAAGUGGAGGGAGCGG as the variant, how does the self-cleavage read?
The self-cleavage was 0.04.

With CCGCCUAACACUGCCAAUGCCGGUCCCAACCCCGGAUAAAAGUGGAGGGCGCGG as the variant, how does the self-cleavage read?
The self-cleavage was 0.05.

For CCGCCUAACACUGCCAAUGCCGGUCCCAAUCCCGGAUAAAAGUGGAGUGGGCGG, which self-cleavage is on record?
The self-cleavage was 0.02.

With CCGCCUAACACUGCCAAUGCCGGUCCCAAUCCCGGAUAAAAGUGGAGCGGGCGG as the variant, how does the self-cleavage read?
Its self-cleavage is 0.02.

With CCGCCUAACACUGCCAAUGCCGGUCCCAAUCCCGGAUAAAAGUGGAGAGGGCGG as the variant, how does the self-cleavage read?
Its self-cleavage is 0.02.

Which self-cleavage does the source give for CCGCCUAACACUGCCAAUGCCGGUCCCAACCCCGGAUAAAAUUGGAGGGGGCGG here?
The self-cleavage was 0.02.

With CCGCCUAACACUGCCAAUGCCGGUCCCAACCCCGGAUAAAAAUGGAGGGGGCGG as the variant, how does the self-cleavage read?
Its self-cleavage is 0.04.

Which self-cleavage does the source give for CCGCCUAACACUGCCAAUGCCGGUCCCAACCCCGGAUAAAACUGGAGGGGGCGG here?
The self-cleavage was 0.04.

For CCGCCUAACACUGCCAAUGCCGGUCCCAACCCCCGAUAAAAGUGGAGGGGGCGG, which self-cleavage is on record?
The self-cleavage was 0.04.

With CCGCCUAACACUGCCAAUGCCGGUCCCAACCCCAGAUAAAAGUGGAGGGGGCGG as the variant, how does the self-cleavage read?
Its self-cleavage is 0.07.

Which self-cleavage does the source give for CCGCCUAACACUGCCAAUGCCGGUCCCAACCCCUGAUAAAAGUGGAGGGGGCGG here?
Its self-cleavage is 0.04.

Which self-cleavage does the source give for CCGCCUAACACUGCCAAUGCCGGUCCCAAACCCGGAUAAAAGUGGAGGGGGCAG here?
Its self-cleavage is 0.03.
